Assay results published in ChEMBL document CHEMBL1275442, “Pharmacokinetics and tissue distribution of anidulafungin in rats” (Antimicrob Agents Chemother, 2008).

Columns and labels:
Muscle tissue [1] = assay: Half life in F344 rat muscle assessed as total compound-derived radioactivity at 5 mg/kg, iv administered as single bolus dose […]; assay type: ADME, organism-based; parameters: dose 5 mg/kg, route intravenous; conditions: in vivo
Outline: (§1)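 Male F344 rats, 10 to 11 weeks old and 223.6 to 243.8 g, got one iv dose of [14C]anidulafungin at 5 mg/kg over about 5 min. Blood, CSF, kidney, liver, lung, quadriceps, spleen and skin were sampled predose and at 0.083 to 72 h, 3 rats per time. Total radioactivity (parent plus metabolites) was measured by liquid scintillation counting. Parameters were noncompartmental, from a composite mean profile.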

Kidney [2] = assay: Drug level in Long Evans rat kidney assessed as low disposition of radioactivity per gram of tissue at 5 mg/kg, iv administered as single bolus dose measured 24 hrs postdose by autoradiography; assay type: ADME, organism-based; parameters: dose 5 mg/kg, route intravenous; conditions: in vivo
Outline: (§2)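 Male pigmented Long Evans (HsdBlu:LE) rats, 7.5 weeks old, 202 to 217 g, single iv [¹⁴C]anidulafungin; one rat per sampling time. Euthanized by isoflurane and cardiac-puncture exsanguination. Sagittal whole-body sections quantified by phosphorimaging autoradiography, single samples corrected for section thickness across multiple sections per tissue. Concentrations (μg eq/g drug-derived radioactivity) interpolated from least-squares standard curves per scan.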

Kidney [3] = assay: Drug level in Long Evans rat kidney assessed as high disposition of radioactivity per gram of tissue at 5 mg/kg, iv administered as single bolus dose measured 72 hrs postdose by autoradiography; assay type: ADME, organism-based; parameters: dose 5 mg/kg, route intravenous; conditions: in vivo; outline: as §2
Cerebrospinal fluid [4] = assay: Tmax in F344 rat cerebrospinal fluid assessed as total compound-derived radioactivity at 5 mg/kg, iv administered as single bolus dose […]; assay type: ADME, organism-based; parameters: dose 5 mg/kg, route intravenous; conditions: in vivo; outline: as §1
Kidney [5] = assay: Drug level in Long Evans rat kidney assessed as high disposition of radioactivity per gram of tissue at 5 mg/kg, iv administered as single bolus dose measured 168 hrs postdose by autoradiography; assay type: ADME, organism-based; parameters: dose 5 mg/kg, route intravenous; conditions: in vivo; outline: as §2
Zone of skin [6] = assay: Cmax in F344 rat skin assessed as total compound-derived radioactivity per gram of tissue at 5 mg/kg, iv administered as single bolus dose […]; assay type: ADME, organism-based; parameters: dose 5 mg/kg, route intravenous; conditions: in vivo
Outline: (§3)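 Same F344 study: single 5 mg/kg IV [¹⁴C]anidulafungin given over about 5 min. Total drug-derived radioactivity (parent plus metabolites) counted by liquid scintillation, in […]. Noncompartmental analysis of the composite mean profile.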

[7] = Cmax in F344 rat liver at 5 mg/kg, iv administered as single bolus dose after 5 min by HPLC method; assay type: ADME, organism-based; parameters: dose 5 mg/kg, route intravenous
Outline: (§4)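 Male F344 rats, 10–11 weeks, 223.6–243.8 g, given one IV dose of [¹⁴C]anidulafungin, 5 mg/kg, over about 5 min. Tissues and blood sampled at 0.083–72 h (n = 3 rats per time). Parent drug measured by HPLC; LLOQ/ULOQ were 20/5,120 ng/ml for plasma and 220/56,320 ng/g for tissue. Noncompartmental parameters taken from the composite mean profile.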

Blood [8] = assay: Tmax in F344 rat blood assessed as total compound-derived radioactivity at 5 mg/kg, iv administered as single bolus dose […]; assay type: ADME, organism-based; parameters: dose 5 mg/kg, route intravenous; conditions: in vivo; outline: as §1
Zone of skin [9] = assay: AUC (0 to infinity) in F344 rat skin at 5 mg/kg, iv administered as single bolus dose; assay type: ADME, organism-based; parameters: time infinity, dose 5 mg/kg, route intravenous; conditions: in vivo; outline: as §4
Spleen [10] = assay: Drug level in Long Evans rat spleen assessed as radioactivity per gram of tissue at 5 mg/kg, iv administered as single bolus dose measured 72 hrs postdose by autoradiography; assay type: ADME, organism-based; parameters: dose 5 mg/kg, route intravenous; conditions: in vivo
Outline: (§5)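 Male pigmented Long Evans (HsdBlu:LE) rats, 7.5 weeks old and 202 to 217 g, got a single iv dose of [14C]anidulafungin at 5 mg/kg. One rat per time point (0.5, 6, 12, 24, 72, 168 h) was euthanised by isoflurane and cardiac-puncture exsanguination. Sagittal whole-body sections were quantified by phosphorimaging. Samples were thickness-corrected, and concentrations (μg eq/g) were interpolated from least-squares standard curves.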

Zone of skin [11] = assay: Drug level in Long Evans rat skin assessed as radioactivity per gram of tissue at 5 mg/kg, iv administered as single bolus dose measured 6 hrs postdose by autoradiography; assay type: ADME, organism-based; parameters: dose 5 mg/kg, route intravenous; conditions: in vivo; outline: as §5
Liver [12] = assay: Half life in F344 rat liver assessed as total compound-derived radioactivity at 5 mg/kg, iv administered as single bolus dose […]; assay type: ADME, organism-based; parameters: dose 5 mg/kg, route intravenous; conditions: in vivo; outline: as §1
Lung [13] = assay: Cmax in F344 rat lung assessed as total compound-derived radioactivity per gram of tissue at 5 mg/kg, iv administered as single bolus dose after 5 mins by HPLC method; assay type: ADME, organism-based; parameters: dose 5 mg/kg, route intravenous; conditions: in vivo; outline: as §3
[14] = Cmax in F344 rat skin at 5 mg/kg, iv administered as single bolus dose after 30 min by HPLC method; assay type: ADME, organism-based, Zone of skin; parameters: dose 5 mg/kg, route intravenous; outline: as §4
Lung [15] = assay: Drug level in Long Evans rat lung assessed as radioactivity per gram of tissue at 5 mg/kg, iv administered as single bolus dose measured 0.5 hrs postdose by autoradiography; assay type: ADME, organism-based; parameters: dose 5 mg/kg, route intravenous; conditions: in vivo; outline: as §2
Spleen [16] = assay: Drug level in Long Evans rat spleen assessed as radioactivity per gram of tissue at 5 mg/kg, iv administered as single bolus dose measured 12 hrs postdose by autoradiography; assay type: ADME, organism-based; parameters: dose 5 mg/kg, route intravenous; conditions: in vivo; outline: as §5
Muscle tissue [17] = assay: Drug level in Long Evans rat muscle assessed as radioactivity per gram of tissue at 5 mg/kg, iv administered as single bolus dose measured 0.5 hrs postdose by autoradiography; assay type: ADME, organism-based; parameters: dose 5 mg/kg, route intravenous; conditions: in vivo; outline: as §2
Kidney [18] = assay: Drug level in Long Evans rat kidney assessed as high disposition of radioactivity per gram of tissue at 5 mg/kg, iv administered as single bolus dose measured 0.5 hrs postdose by autoradiography; assay type: ADME, organism-based; parameters: dose 5 mg/kg, route intravenous; conditions: in vivo; outline: as §2
Kidney [19] = assay: Drug level in Long Evans rat kidney assessed as low disposition of radioactivity per gram of tissue at 5 mg/kg, iv administered as single bolus dose measured 72 hrs postdose by autoradiography; assay type: ADME, organism-based; parameters: dose 5 mg/kg, route intravenous; conditions: in vivo; outline: as §2
Blood [20] = assay: Drug level in Long Evans rat blood assessed as radioactivity per gram of tissue at 5 mg/kg, iv administered as single bolus dose measured 72 hrs postdose by autoradiography; assay type: ADME, organism-based; parameters: dose 5 mg/kg, route intravenous; conditions: in vivo; outline: as §2
Cerebrum = assay: Drug level in Long Evans rat cerebrum assessed as radioactivity per gram of tissue at 5 mg/kg, iv administered as single bolus dose measured 72 hrs postdose by autoradiography; assay type: ADME, organism-based; parameters: dose 5 mg/kg, route intravenous; conditions: in vivo; outline: as §2
Lung [21] = assay: AUC (0 to 24 hrs) in F344 rat lung assessed as total compound-derived radioactivity per gram of tissue at 5 mg/kg, iv administered as single bolus dose […]; assay type: ADME, organism-based; parameters: time < 24 hr, dose 5 mg/kg, route intravenous; conditions: in vivo; outline: as §3
Cerebrospinal fluid [22] = assay: Cmax in F344 rat cerebrospinal fluid assessed as total compound-derived radioactivity per gram of tissue at 5 mg/kg, iv administered as single bolus dose […]; assay type: ADME, organism-based; parameters: dose 5 mg/kg, route intravenous; conditions: in vivo; outline: as §3
Kidney [23] = assay: Cmax in F344 rat kidney assessed as total compound-derived radioactivity per gram of tissue at 5 mg/kg, iv administered as single bolus dose after 30 mins by HPLC method; assay type: ADME, organism-based; parameters: dose 5 mg/kg, route intravenous; conditions: in vivo, 0.5 h; outline: as §3
Zone of skin [24] = assay: Drug level in Long Evans rat skin assessed as radioactivity per gram of tissue at 5 mg/kg, iv administered as single bolus dose measured 12 hrs postdose by autoradiography; assay type: ADME, organism-based; parameters: dose 5 mg/kg, route intravenous; conditions: in vivo; outline: as §5
Cerebrospinal fluid [25] = assay: Drug level in Long Evans rat cerebrospinal fluid assessed as radioactivity per gram of tissue at 5 mg/kg, iv administered as single bolus dose measured 0.5 hrs postdose by autoradiography; assay type: ADME, organism-based; parameters: dose 5 mg/kg, route intravenous; conditions: in vivo; outline: as §2
Lung [26] = assay: Drug level in Long Evans rat lung assessed as radioactivity per gram of tissue at 5 mg/kg, iv administered as single bolus dose measured 6 hrs postdose by autoradiography; assay type: ADME, organism-based; parameters: dose 5 mg/kg, route intravenous; conditions: in vivo; outline: as §2
Liver [27] = assay: Drug level in Long Evans rat liver assessed as low disposition of radioactivity per gram of tissue at 5 mg/kg, iv administered as single bolus dose measured 12 hrs postdose by autoradiography; assay type: ADME, organism-based; parameters: dose 5 mg/kg, route intravenous; conditions: in vivo; outline: as §2
Plasma = assay: Cmax in F344 rat plasma assessed as total compound-derived radioactivity per gram of tissue at 5 mg/kg, iv administered as single bolus dose after 5 mins by HPLC method; assay type: ADME, organism-based; parameters: dose 5 mg/kg, route intravenous; conditions: in vivo; outline: as §3

With `CCCCCOc1ccc(-c2ccc(-c3ccc([14C](=O)N[C@H]4C[C@@H](O)[C@@H](O)NC(=O)[C@@H]5[C@@H](O)[C@@H](C)CN5C(=O)[C@H]([C@@H](C)O)NC(=O)[C@H]([C@H](O)[C@@H](O)c5ccc(O)cc5)NC(=O)[C@@H]5C[C@@H](O)CN5C(=O)[C@H]([C@@H](C)O)NC4=O)cc3)cc2)cc1` [14C-ANIDULAFUNGIN] the t1/2 (Muscle tissue [1]) was 37.5 h, the Drug uptake (Kidney [2]) was 4.41 ugequiv and the Drug uptake (Kidney [3]) was 7.32 ugequiv. The Tmax (Cerebrospinal fluid [4]) was 4.98 min, the Drug uptake (Kidney [5]) was 2.57 ugequiv and the Cmax (Zone of skin [6]) was 5.4 ugequiv/g. The Cmax [7] was 15900 ng/g, the Tmax (Blood [8]) was 4.98 min and the AUC (Zone of skin [9]) was 124.11 µg·h/g. For the same compound, the Drug uptake (Spleen [10]) was 4.37 ugequiv, the Drug uptake (Zone of skin [11]) was 5.39 ugequiv and the t1/2 (Liver [12]) was 69.2 h. For the same compound, the Cmax (Lung [13]) was 39.29 ugequiv/g, the Cmax [14] was 4020 ng/g and the Drug uptake (Lung [15]) was 22.31 ugequiv. The Drug uptake (Spleen [16]) was 11.48 ugequiv, the Drug uptake (Muscle tissue [17]) was 3.45 ugequiv and the Drug uptake (Kidney [18]) was 18.09 ugequiv. The Drug uptake (Kidney [19]) was 1.97 ugequiv, the Drug uptake (Blood [20]) was 0.85 ugequiv and the Drug uptake (Cerebrum) was 0.47 ugequiv. The AUC (Lung [21]) was 934.92 ugequiv.hr/g, the Cmax (Cerebrospinal fluid [22]) was 0.07 ugequiv/g and the Cmax (Kidney [23]) was 19.63 ugequiv/g. The Drug uptake (Zone of skin [24]) was 5.34 ugequiv, the Drug uptake (Cerebrospinal fluid [25]) was 5.51 ugequiv and the Drug uptake (Lung [26]) was 22.88 ugequiv. It also gave a Drug uptake (Liver [27]) of 15.03 ugequiv and a Cmax (Plasma) of 7.57 ugequiv/g.
